# The source made the active and inactive calls.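 The calls were made as follows: active = viability below 80% at one or more tested concentrations, flagged as toxic; inconclusive = replicate runs disagree on whether the viability criterion is met; inactive = viability at or above 80% at every dose.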
# Test system: not listed separately
# Test: viability loss in Vero E6 cells – cell-based, set 2, cytotoxicity control for PfM17LAP inhibitor project, dose response (AID 602227)
# Conditions: Vero E6 viability, CellTiter-Glo luminescence, 72 h; at 50 µM (top of the series)
# Method in brief: (§1)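 System: Vero E6 cells. Signal: CellTiter-Glo luminescence as viable cell measure. Schedule: 72 h compound exposure at 37 °C, 5% CO2. Medium: E-MEM growth medium with 10% fetal bovine serum. Benchmarks: DMSO vehicle-treated cells as reference for full viability. Doses: compound dose-response, 10 concentrations in 2-fold serial dilution.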
row,Structure (SMILES),viability
1,CCCCOc1ccc(CNc2c(N(O)Cc3ccccc3)c(=O)c2=O)cc1,92.8% (inactive)
2,COC(=O)Cc1ccc(OCCN(C)C)cc1,94.5% (inactive)
3,CCC(C)Oc1ccc(CC(=O)OC)cc1 (configuration not stated),102% (inactive)
4,COc1ccc(CC(=O)NO)cc1,95.7% (inactive)
5,CCCCOc1ccc(CC(=O)O)cc1,88.7% (inactive)
6,CCCCOc1ccc(CNc2c(N(C)O)c(=O)c2=O)cc1,90% (inactive)
7,CC(C)(C(=O)NO)c1ccccc1,102% (inactive)
8,CCCOc1ccc(CC(=O)OC)cc1,94.9% (inactive)
9,Cc1ccc(CC(=O)NO)cc1,102% (inactive)
10,COC(=O)Cc1ccc(OCC(C)C)cc1,101% (inactive)
11,CCOc1ccc(CC(=O)NO)cc1,98.9% (inactive)

# Test system: Vero E6 viability, CellTiter-Glo luminescence, 72 h
# Test: as above
# Conditions: not given
# Method in brief: as §1
row,Structure (SMILES),CC50
1,CN(O)C(=O)Cc1ccc(OCc2ccccc2)cc1,24.8 µM
2,CCCCOc1ccc(CCC(=O)NO)cc1,29.1 µM
3,O=C(Cc1ccc(Oc2ccccc2)cc1)NO,32.4 µM
4,CCCCc1ccc(CC(=O)NO)cc1,34.7 µM
5,CCCCOc1ccc(CC(=O)N(C)O)cc1,27.2 µM
6,CCCCCCCCCC(=O)NO,25.2 µM
